Assay outcomes deposited in PubChem by Broad Institute.
Only a selection was taken, and hits are over-represented in it overall.
INS-1E rescue – preserves ATP levels in cytokine-treated INS-1E cells. actives 0.1% (n = 20,000). protection from cytokine-induced ATP loss, % at 10 µM. INS-1E cytokine-induced death, ATP luminescence, 48 h; normalised: neutral wells 0, positive control 100. AID 488910;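 active = mean replicate protection from cytokine-induced ATP loss at least 50% and at least 75% of replicates each reaching 50%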
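Assay system – rat INS-1E insulinoma cell line · Quantity – 8000 cells per well · Buffer or medium – RPMI without phenol red, 5% FBS · Schedule – 48 h co-treatment, 10 min post-lysis read · Technique – luminescent ATP assay (CellTiter-Glo)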
A1 apoptosis 2 – blocks A1, raising caspase activity; MEF A1-2A-BIM cells, caspase-Glo luminescence, 3 h; percent of clofoctol response, DMSO zero; caspase activation, % (test concentration not listed); 24,000 tested, under 10 active; AID 2465; in the data active = caspase activation above about 5.9%
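System: mouse embryonic fibroblasts co-expressing A1 and BIM (A1-2A-BIM), primed for A1 dependence; amount: 2500 cells/well; doses: 50 nL pinned compound; schedule: cells settled overnight, compound exposure 3 h at 37 °C, 5% CO2; detection: Caspase-Glo 3/7 luminescence, 1 h at room temperature; read-out: Caspase-3/7 activation, seen as rise in luminescence signal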
T cruzi HTS – intracellular Trypanosoma cruzi inhibition; activity score (inhibition), % at 5.01 µM; actives 4.9% (n = 22,000); intracellular Trypanosoma cruzi in host cells, plate reader; in the data active = activity score above about 55%;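 note: parasites and compound incubated about four days before reading; 0% = median of neutral control wells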
An asterisk follows results filed as active; · = not tested or not shown.

SMILES | INS-1E rescue | A1 apoptosis 2 | T cruzi HTS
C[C@H]1CN([C@@H](C)CO)C(=O)c2cc(NC(=O)c3ccncc3)ccc2O[C@@H]1CN(C)C(=O)Nc1ccc(F)cc1 | -1 | -1 | -2
C[C@@H]1CN([C@H](C)CO)C(=O)c2cc(NC(=O)CCC(F)(F)F)ccc2O[C@@H]1CN(C)C(=O)Nc1ccc2c(c1)OCO2 | · | 1 | ·
C[C@@H]1CN([C@H](C)CO)C(=O)c2cccc(NC(=O)Nc3ccc(C(F)(F)F)cc3)c2O[C@H]1CN(C)Cc1ccc(Oc2ccccc2)cc1 | -4 | -1 | 42
C=CCNC(=O)[C@H]1[C@@H]2C(=O)O[C@@H](c3ccccc3)[C@@H](c3ccccc3)N2[C@@H](c2ccc(OCCO)cc2)[C@]12C(=O)Nc1ccc(C#CCCO)cc12 | · | 0 | ·
C[C@@H]1CCCCO[C@H](CN(C)Cc2ccc(C(F)(F)F)cc2)[C@@H](C)CN([C@H](C)CO)C(=O)c2cc(NS(=O)(=O)c3ccc(Cl)cc3)ccc2O1 | -31 | 2 | 69*
COc1cccc(NC(=O)N(C)C[C@H]2OCc3cn(nn3)CCCC(=O)N([C@@H](C)CO)C[C@@H]2C)c1 | · | 0 | -9
COc1ccc(NC(=O)Nc2ccc3c(c2)CC(=O)N([C@@H](C)CO)C[C@H](C)[C@H](CN(C)Cc2ccc(C(F)(F)F)cc2)O3)cc1 | -2 | -1 | 2
COc1cccc(NC(=O)N(C)C[C@H]2OCc3cnnn3CCCC(=O)N([C@@H](C)CO)C[C@@H]2C)c1 | 3 | · | -11
COc1ccc(CN(C)C[C@@H]2Oc3c(NC(=O)c4nc5ccccc5s4)cccc3C(=O)N([C@@H](C)CO)C[C@H]2C)cc1 | -15 | -1 | 47
C[C@@H]1CN([C@@H](C)CO)C(=O)c2cccc(NC(=O)c3nc4ccccc4s3)c2O[C@H]1CN(C)Cc1ccc(-c2ccccc2)cc1 | -32 | · | 71*
CNC[C@H]1Oc2ccc(NC(=O)Nc3ccc(OC)cc3)cc2C(=O)N([C@H](C)CO)C[C@@H]1C | 7 | -1 | 1
C[C@@H]1CN([C@H](C)CO)C(=O)c2cccc(NC(=O)Nc3ccc(C(F)(F)F)cc3)c2O[C@H]1CN(C)Cc1ccc2c(c1)OCO2 | -58 | -1 | 80*
C[C@H]1CCCCO[C@@H](CN(C)C(=O)Nc2ccc(F)cc2)[C@@H](C)CN([C@@H](C)CO)C(=O)c2cc(NS(=O)(=O)c3ccc(F)cc3)ccc2O1 | · | -1 | ·
C[C@@H]1CN([C@@H](C)CO)C(=O)Cc2cc(NC(=O)Nc3cccc4ccccc34)ccc2O[C@@H]1CN(C)Cc1ccccc1 | -22 | · | 67*
C[C@@H]1CN([C@H](C)CO)C(=O)c2cccc(NS(=O)(=O)c3ccccc3)c2O[C@@H]1CN(C)Cc1ccncc1 | -11 | 0 | -34
Cc1noc(C)c1NC(=O)Nc1ccc2c(c1)C(=O)N([C@@H](C)CO)C[C@@H](C)[C@H](CN(C)Cc1ccc3c(c1)OCO3)OCCCC[C@@H](C)O2 | · | 1 | ·
C[C@H](CO)N1C[C@H](C)[C@@H](CN(C)Cc2ccc(C(=O)O)cc2)Oc2c(NC(=O)Nc3ccc(C(F)(F)F)cc3)cccc2C1=O | 6 | 2 | -12
C[C@@H]1CN([C@H](C)CO)C(=O)Cc2cc(NC(=O)Nc3ccccc3)ccc2O[C@H]1CN(C)Cc1ccc2c(c1)OCO2 | -6 | -1 | -9
C[C@H]1CN([C@@H](C)CO)C(=O)CCCn2cc(nn2)CO[C@H]1CN(C)S(=O)(=O)c1ccc2c(c1)OCCCO2 | 4 | -1 | -13
C[C@@H]1CN([C@H](C)CO)C(=O)c2cc(NC(=O)Cc3cn(C)c4ccccc34)ccc2O[C@@H]1CN(C)Cc1ccc(Cl)c(Cl)c1 | -15 | · | 79*
C[C@@H]1CN([C@H](C)CO)C(=O)Cc2cc(NS(=O)(=O)c3ccccc3)ccc2O[C@H]1CN(C)Cc1ccc(Cl)c(Cl)c1 | -10 | -1 | 73*
C[C@H](CO)N1C[C@H](C)[C@H](CN(C)Cc2ccc(Oc3ccccc3)cc2)Oc2ccc(NC(=O)Cc3ccccc3)cc2CC1=O | -41 | 1 | 54
C[C@H]1CN([C@@H](C)CO)C(=O)c2cc(NC(=O)Nc3ccc(F)cc3)ccc2O[C@H]1CN(C)S(=O)(=O)c1cccs1 | · | 0 | -1
COc1ccc(NC(=O)Nc2cccc3c2O[C@@H](CN(C)C(=O)Nc2c(C)noc2C)[C@@H](C)CN([C@@H](C)CO)C3=O)cc1 | 9 | -1 | -16
COc1ccc(S(=O)(=O)Nc2ccc3c(c2)CC(=O)N([C@@H](C)CO)C[C@@H](C)[C@@H](CN(C)S(=O)(=O)c2ccc(F)cc2)O3)cc1 | -8 | · | 63*
SMILES | INS-1E rescue | A1 apoptosis 2 | T cruzi HTS
C[C@@H]1CCCCO[C@@H](CN(C)Cc2ccc(Cl)c(Cl)c2)[C@@H](C)CN([C@@H](C)CO)C(=O)c2cc(NC(=O)Nc3ccc(C(F)(F)F)cc3)ccc2O1 | · | 0 | ·
C[C@@H]1CN([C@H](C)CO)C(=O)Cc2cc(NC(=O)CCN3CCOCC3)ccc2O[C@@H]1CN(C)C(=O)NC1CCCCC1 | 10 | -1 | -17
C[C@H]1CN([C@@H](C)CO)C(=O)Cc2cc(NS(=O)(=O)c3ccc(Cl)cc3)ccc2O[C@@H]1CN(C)Cc1ccccc1 | 7 | · | 69*
C[C@@H]1CCCCO[C@H](CN(C)S(=O)(=O)c2ccccc2)[C@@H](C)CN([C@H](C)CO)C(=O)c2cc(NC(=O)Nc3ccc(C(F)(F)F)cc3)ccc2O1 | -18 | 0 | 64*
C[C@@H]1CN([C@@H](C)CO)C(=O)CCCn2nncc2CO[C@@H]1CN(C)Cc1cccc(C(=O)O)c1 | · | 1 | -26
C[C@@H]1CN([C@@H](C)CO)C(=O)c2cc(NC(=O)Nc3ccc(C(F)(F)F)cc3)ccc2O[C@@H]1CN(C)Cc1ccc(C(F)(F)F)cc1 | -62 | 0 | 52
C[C@H](CO)N1C[C@H](C)[C@@H](CN(C)S(=O)(=O)c2ccc(Cl)cc2)Oc2c(NC(=O)NC3CCCCC3)cccc2C1=O | -3 | -1 | -14
C[C@@H]1CN([C@@H](C)CO)C(=O)c2cccc(NS(=O)(=O)c3ccc(Cl)cc3)c2O[C@@H]1CN(C)C(=O)Nc1ccc(C(F)(F)F)cc1 | -91 | 0 | 83*
C[C@@H]1CCCCO[C@@H](CN(C)Cc2ccc(Cl)c(Cl)c2)[C@@H](C)CN([C@H](C)CO)C(=O)c2cc(NC(=O)CCC(F)(F)F)ccc2O1 | -32 | · | 63*
C[C@H](CO)N1C[C@H](C)[C@H](CN(C)Cc2ccc(C(=O)Nc3ccccc3N)cc2)Oc2ccc(NC(=O)C3CC3)cc2CC1=O | 32 | · | 63*
C[C@H](CO)N1C[C@H](C)[C@@H](CN(C)Cc2ccc(C(=O)Nc3ccccc3N)cc2)Oc2ccc(NC(=O)Nc3ccccc3)cc2CC1=O | · | -1 | ·
C[C@@H]1CN([C@H](C)CO)C(=O)Cc2cc(NC(=O)NC3CCCCC3)ccc2O[C@H]1CN(C)Cc1ccc(Oc2ccccc2)cc1 | -29 | 1 | 64*
